Converted amounts (≈) assume the structure as drawn.
Columns and labels:
[1] = tested on: L1210; assay: Cytotoxicity in the multiple tumor disk diffusion soft agar assay at the dose of 15 ug/disk against leukemia L1210; assay type: functional, Mus musculus
How it was run: (§1)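 Soft agar disk diffusion: bottom layer 0.8% noble agar, top layer 0.47% noble agar, both in 1:1 CMRL-Fischer medium with 11% horse serum. Top layer seeded with 5×10^3 L1210 cells or 10^6 solid tumor cells (C38, PO3). Drug applied on a dried 6-mm filter-paper disk. Incubation 7-11 days. Inhibition zone measured by inverted microscope, in units (1 unit = 30 μm).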

[2] = tested on: P388; assay: In vivo T/C (survival time treated/survival time control x 100) was determined against P388 leukemia cells at 40 mg/Kg; assay type: functional, Mus musculus
How it was run: (§2)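 B6D2 F1 mice, at least five per group, were inoculated ip on day 0 with 10^6 viable P388 cells (25 mL/kg). Compounds were dissolved in distilled water and given ip (25 mL/kg) daily on days 1–4. Mortality was checked daily, with necropsy of dead animals. T/C×100 was median survival, treated versus control. Survivors beyond 50 days counted as cured and were excluded from the median.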

[3] = tested on: P388; assay: (§3) In vitro cytotoxicity was determined against P388 leukemia cells; assay type: functional; settings: Mus musculus, read-out: ID50 (the source's name)
How it was run: (§4)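 P388 cells in exponential growth, RPMI 1640 with 2 mM glutamine, 10 μM 2-mercaptoethanol and 10% FCS, 5% CO2, 37 °C. Cells at 10^5 cells/mL. Drugs in distilled water added on day 0. Cells counted by Coulter counter after 96 h. ID50 (μg/mL, 50% inhibition of proliferation) estimated by regression of concentration/response data.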

[4] = Cytotoxicity in the multiple tumor disk diffusion soft agar assay at the dose of 15 ug/disk against solid tumor C38.; assay type: functional, Mus musculus; how it was run: as §1
[5] = tested on: P388; assay: In vivo T/C (survival time treated/survival time control x 100) was determined against P388 leukemia cells at 20 mg/Kg; assay type: functional, Mus musculus; how it was run: as §2
[6] = species: Mus musculus; assay: as §3; assay type: functional; settings: read-out: ID50 (the source's name); how it was run: as §4
[7] = Cytotoxicity in the multiple tumor disk diffusion soft agar assay at the dose of 15 ug/disk against solid tumor PO3; assay type: functional, Mus musculus; how it was run: as §1
[8] = Tested for the change in body weight between day 1 and 7 for murine solid tumor model 3LL early stage that is subcutaneously implanted by the intravenous treatment at the dose of 20 mg/kg in 1-4 schedule; assay type: functional, Mus musculus
[9] = tested on: Mus musculus; assay: In vivo total number of survivors was determined against L1210 Leukemia cells out of 8 mouse at 50 day; assay type: functional, Leukemia cell
How it was run: (§5)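 B6D2 F1 mice, at least five per group, were inoculated ip on day 0 with 10^5 viable L1210 cells (25 mL/kg). Compounds were dissolved in distilled water and given ip (25 mL/kg) on days 1–4. Deaths were checked daily, with necropsy to separate tumor from toxic death. T/C×100 was median survival of treated over controls. Mice surviving over 50 days counted as cured and were excluded from the median.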

[10] = tested on: Mus musculus; assay: In vivo total number of survivors was determined against P388 leukemia cells out of 5 mouse at 50 day; assay type: functional; how it was run: as §2
[11] = Tested for mean number of metastases in treated/control animals x 100 (% T/C) for murine solid tumor model 3LL early stage that is intramuscularly implanted by the intravenous treatment at the dose of 20 mg/kg in 1-4 schedule; settings: Mus musculus
[12] = tested on: L1210; assay: Tested for cytotoxicity in the multiple tumor disk diffusion soft agar assay at the dose of 15 ug/disk against leukemia L1210; range is 420-490; assay type: functional, Mus musculus; how it was run: as §1
[13] = tested on: P388; assay: In vivo T/C (survival time treated/survival time control x 100) was determined against P388 leukemia cells at 10 mg/Kg; assay type: functional, Mus musculus; how it was run: as §2
[14] = Tested for cytotoxicity in the multiple tumor disk diffusion soft agar assay at the dose of 15 ug/disk against solid tumor C38; range is 550-600; assay type: functional, Mus musculus; how it was run: as §1
[15] = tested on: P388; assay: In vivo T/C (survival time treated/survival time control x 100) was determined against P388 leukemia cells at 2.5 mg/Kg; assay type: functional, Mus musculus; how it was run: as §2
[16] = tested on: P388; assay: In vivo T/C (survival time treated/survival time control x 100) was determined against P388 leukemia cells at 5.0 mg/Kg; assay type: functional, Mus musculus; how it was run: as §2
[17] = tested on: L1210; assay: In vivo T/C (survival time treated/survival time control x 100) was determined against L1210 leukemia cells at 10 mg/Kg; assay type: functional, Mus musculus; how it was run: as §5
[18] = tested on: L1210; assay: Tested for cytotoxicity in the multiple tumor disk diffusion soft agar assay at the dose of 15 ug/disk against leukemia L1210; range is 450-650; assay type: functional, Mus musculus; how it was run: as §1
[19] = tested on: L1210; assay: Tested for cytotoxicity in the multiple tumor disk diffusion soft agar assay at the dose of 15 ug/disk against leukemia L1210; assay type: functional, Mus musculus; how it was run: as §1
[20] = Tested for cytotoxicity in the multiple tumor disk diffusion soft agar assay at the dose of 15 ug/disk against solid tumor C38; assay type: functional, Mus musculus; how it was run: as §1
[21] = Tested for the change in body weight between day 1 and 7 for murine solid tumor model 3LL early stage that is subcutaneously implanted by the intravenous treatment at the dose of 5 mg/kg in 1-4 schedule; assay type: functional, Mus musculus
[22] = Tested for medium tumor weight of treated /control animals x 100 (% T/C) for murine solid tumor model B16 early stage that is subcutaneously implanted by the intravenous treatment at the dose of 5 mg/kg in 1-4 schedule; assay type: functional, Mus musculus
How it was run: (§6)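 sc implant of 1 mm³ tumor fragment. MA 16/C in C3H mice, B16 in C57BL/6 mice, C26 in CD2F1 mice; 10 per group. iv dosing on days 1-4 at 10 mL/kg. Mice weighed daily. Killed day 14 (C26) or day 15 (MA 16/C, B16) and tumors weighed. T/C×100 from median tumor weight, treated vs control. Body weight change taken from day 1 to 7.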

[23] = Tested for the change in body weight between day 1 and 7 for murine solid tumor model B16 early stage that is subcutaneously implanted by the intravenous treatment at the dose of 10 mg/kg in 1-4 schedule; assay type: functional; settings: Mus musculus, dose 5 mg/kg, in the assay text read “5 mg/kg” for “10 mg/kg”; how it was run: as §6
[24] = Tested for medium tumor weight of treated /control animals x 100 (% T/C) for murine solid tumor model C26 early stage that is subcutaneously implanted by the intravenous treatment at the dose of 10 mg/kg in 1-4 schedule; assay type: functional, Mus musculus; how it was run: as §6
[25] = Tested for the change in body weight between day 1 and 7 for murine solid tumor model C26 early stage that is subcutaneously implanted by the intravenous treatment at the dose of 10 mg/kg in 1-4 schedule; assay type: functional, Mus musculus; how it was run: as §6
[26] = Tested for medium tumor weight of treated /control animals x 100 (% T/C) for murine solid tumor model MA 16/C early stage that is subcutaneously implanted by the intravenous treatment at the dose of 10 mg/kg in 1-4 schedule; assay type: functional, Mus musculus; how it was run: as §6
[27] = Tested for the change in body weight between day1 and 7 for murine solid tumor model MA 16/C early stage that is subcutaneously implanted by the intravenous treatment; assay type: functional, Mus musculus
How it was run: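 Mice given sc 1 mm³ tumor fragment: C26 in CD2F1 mice, MA 16/C in C3H mice (tumors passaged in strain of origin), 10 per group. Drug given iv days 1–4 at 10 mL/kg. Animals weighed daily and watched for toxicity. Body-weight change taken from day 1 to day 7. Killed day 14 (C26) or 15 (MA 16/C).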

[28] = Tested for medium tumor weight of treated /control animals x 100 (% T/C) for murine solid tumor model 3LL early stage that is subcutaneously implanted by the intravenous treatment at the dose of 10 mg/kg in 1-4 schedule; assay type: functional, Mus musculus
[29] = Tested for the change in body weight between day 1 and 14 for murine solid tumor model 3LL advanced stage that is intramuscularly implanted by the intravenous treatment at the dose of 10 mg/kg in 7-10 schedule; settings: Mus musculus
[30] = Tested for mean number of metastases of treated /control animals x 100 (% T/C) for murine solid tumor model 3LL advanced stage that is intramuscularly implanted by the intravenous treatment at the dose of 10 mg/kg in 7-10 schedule; settings: Mus musculus

CCN(CC)CCCNc1ncc(C)c2c1c1ccc3c(OC)cccc3c1n2C
Cytotoxicity [1]: 450 U
T/C x100 [2]: 124
IC50 [3]: 0.75 µg/mL (≈ 1.85 µM)
Cytotoxicity [4]: 430 U

Cc1c[nH]c(NCC(C)CN(C)C)c2c3c(ccc4cc(O)ccc43)nc1-2 (stereo not drawn)
Cytotoxicity [1]: 300 U
T/C x100 [5]: 213
IC50 [6]: 0.1 µg/mL (≈ 0.276 µM)
Cytotoxicity [4]: 675 U
Cytotoxicity [7]: 850 U
Change in weight [8]: -1.7 g
Survivors [9]: 2
Survivors [10]: 3
T/C [11]: 0%

Cc1c[nH]c(NCCCN(C)C)c2c3ccc4ccccc4c3nc1-2
Cytotoxicity [12]: 420 U
Cytotoxicity [1]: 500 U
T/C x100 [13]: 115
IC50 [3]: 0.375 µg/mL (≈ 1.13 µM)
Cytotoxicity [14]: 550 U
Cytotoxicity [7]: 310 U

Cc1c[nH]c(NCCCN(C)C)c2c3cc(O)ccc3nc1-2
T/C x100 [15]: 130

COc1cccc2c1ccc1c2[nH]c2c(C)cnc(NCCCN(C)C)c21
Cytotoxicity [1]: 280 U
T/C x100 [5]: 121
IC50 [3]: 0.15 µg/mL (≈ 0.414 µM)
Cytotoxicity [7]: 225 U

Cc1cnc(NCCCN(C)C)c2c3cc(O)ccc3n(C)c12
T/C x100 [16]: 128

CCN(CC)CCCNc1ncc(C)c2[nH]c3ccc4cc(O)ccc4c3c12
T/C x100 [17]: 149
Cytotoxicity [18]: 450 U
Cytotoxicity [1]: 475 U
T/C x100 [13]: 215
IC50 [3]: 0.05 µg/mL (≈ 0.133 µM)
Cytotoxicity [4]: 625 U
Cytotoxicity [7]: 900 U

Cc1cnc(NCCCN(C)C)c2c1[nH]c1ccc3ccccc3c12
Cytotoxicity [19]: 550 U
IC50 [3]: 0.1 µg/mL (≈ 0.301 µM)
Cytotoxicity [20]: 675 U

Cc1cnc(NCCCN(C)C)c2c1[nH]c1ccc3cc(O)ccc3c12 [INTOPLICINE]
T/C x100 [17]: 143
Cytotoxicity [1]: 375 U
T/C x100 [13]: 270
T/C x100 [16]: 182
IC50 [3]: 0.025 µg/mL (≈ 0.0717 µM)
Cytotoxicity [20]: 700 U
Cytotoxicity [7]: 850 U
Survivors [9]: 5
Change in weight [21]: -2.1 g
T/C [22]: 28%
Change in weight [23]: -1.1 g
T/C [24]: 0%
Change in weight [25]: -1.9 g
T/C [26]: 2%
Change in weight [27]: -1.7 g
T/C [28]: 0%
Change in weight [29]: -2.8 g
T/C [30]: 34%
